Reference: ChEMBL document CHEMBL1124240, “Substrate analogue inhibitors of the IgA1 proteinases from Neisseria gonorrhoeae” (J Med Chem, 1988)
Values joined by “and” are separate entries in the source; they are usually repeats but may differ in a detail not shown here. Identical values can stand only once. Bridge positions count the residues as written; N and C are the ends. Peptide text beside a SMILES is read from it. I, II: the chains in the order shown.

What was measured:
[1] = biological target: T1, IgA-specific serine endopeptidase autotransporter (Neisseria gonorrhoeae, UniProt P09790); assay: Tested for inhibitory activity against IgA1 proteinase
T1 sequence (P09790 whole entry): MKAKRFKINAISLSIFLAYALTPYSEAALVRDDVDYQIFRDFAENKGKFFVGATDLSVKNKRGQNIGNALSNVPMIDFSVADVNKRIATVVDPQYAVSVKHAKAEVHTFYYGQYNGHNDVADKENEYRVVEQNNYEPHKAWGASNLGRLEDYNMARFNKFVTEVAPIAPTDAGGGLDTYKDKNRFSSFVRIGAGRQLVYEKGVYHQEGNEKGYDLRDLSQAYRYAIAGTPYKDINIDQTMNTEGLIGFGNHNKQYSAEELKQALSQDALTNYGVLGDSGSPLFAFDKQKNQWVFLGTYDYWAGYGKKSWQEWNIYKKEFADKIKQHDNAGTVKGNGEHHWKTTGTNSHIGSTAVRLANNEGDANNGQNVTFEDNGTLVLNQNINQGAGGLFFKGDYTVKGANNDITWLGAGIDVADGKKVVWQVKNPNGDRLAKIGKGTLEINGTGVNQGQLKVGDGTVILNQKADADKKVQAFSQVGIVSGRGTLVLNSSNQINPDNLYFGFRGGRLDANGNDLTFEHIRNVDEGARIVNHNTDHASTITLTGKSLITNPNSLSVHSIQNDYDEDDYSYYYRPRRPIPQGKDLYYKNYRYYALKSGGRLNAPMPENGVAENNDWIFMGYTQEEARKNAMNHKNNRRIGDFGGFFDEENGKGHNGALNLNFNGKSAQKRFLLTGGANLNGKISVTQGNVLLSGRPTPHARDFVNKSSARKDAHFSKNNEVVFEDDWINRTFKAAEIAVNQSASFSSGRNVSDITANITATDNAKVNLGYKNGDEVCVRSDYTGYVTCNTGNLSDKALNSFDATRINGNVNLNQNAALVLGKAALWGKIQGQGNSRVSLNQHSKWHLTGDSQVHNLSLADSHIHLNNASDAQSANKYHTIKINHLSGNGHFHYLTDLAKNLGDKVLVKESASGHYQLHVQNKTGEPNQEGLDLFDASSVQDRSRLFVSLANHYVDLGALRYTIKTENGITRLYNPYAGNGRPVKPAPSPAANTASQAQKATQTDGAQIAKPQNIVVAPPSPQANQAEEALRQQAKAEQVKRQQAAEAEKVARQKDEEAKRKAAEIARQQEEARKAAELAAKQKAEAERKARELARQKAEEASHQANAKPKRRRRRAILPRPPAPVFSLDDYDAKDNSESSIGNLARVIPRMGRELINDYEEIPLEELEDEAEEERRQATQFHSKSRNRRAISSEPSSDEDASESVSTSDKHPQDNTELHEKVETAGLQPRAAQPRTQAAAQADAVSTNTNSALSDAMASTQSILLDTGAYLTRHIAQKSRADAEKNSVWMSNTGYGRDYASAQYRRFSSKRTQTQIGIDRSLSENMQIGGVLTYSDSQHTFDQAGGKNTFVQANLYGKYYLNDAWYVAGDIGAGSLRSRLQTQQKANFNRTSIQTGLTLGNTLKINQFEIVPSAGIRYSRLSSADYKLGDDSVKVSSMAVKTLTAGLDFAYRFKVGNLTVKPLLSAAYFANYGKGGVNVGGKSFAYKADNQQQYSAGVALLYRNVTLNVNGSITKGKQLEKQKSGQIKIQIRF
Outline: (§1)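 Type 1 and type 2 IgA1 proteinases from N. gonorrhoeae, partially purified from cell-free defined-medium cultures and stored at -70 °C. Peptides were in 0.05 M Tris-HCl, pH 7.5, and preincubated with enzyme for 30 min at 37 °C. Substrate was monoclonal monomeric human serum IgA1, 125I-labelled. Samples were taken at 10-min intervals over 30 min and run on SDS-PAGE with autoradiography. Fd, Fc and uncleaved α-chain bands were counted, and the rate came from the slope of percent cleavage versus time.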

[2] = biological target: IgA-specific serine endopeptidase autotransporter (Neisseria gonorrhoeae) (UniProt P09790); assay: Percent inhibition was tested against IgA1 proteinase at 0.30 mM; outline: as §1
IgA-specific serine endopeptidase autotransporter (Neisseria gonorrhoeae), sequence (P09790 whole entry): as above

[3] = biological target: IgA-specific serine endopeptidase autotransporter (Neisseria gonorrhoeae) (UniProt P09790); assay: Tested for inhibitory activity against IgA1 proteinase at >2 mM; outline: as §1
[4] = biological target: T1, IgA-specific serine endopeptidase autotransporter; assay: Tested for inhibitory activity against IgA1 proteinase assayed in 40% TFE
Outline: (§2)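 Buffer contained 40% trifluoroethanol to dissolve the peptide. Type 1 and type 2 N. gonorrhoeae IgA1 proteinases (partially purified) were preincubated with inhibitor for 30 min at 37 °C, then cleaved 125I-labelled monomeric human IgA1. Samples were taken every 10 min over 30 min, boiled and run on SDS-PAGE. Fd/Fc/α-chain segment counts gave percent cleavage, and the rate was taken from the slope.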

[5] = biological target: T1, IgA-specific serine endopeptidase autotransporter; assay: Tested for inhibitory activity against IgA1 proteinase in 40% TFE; outline: as §2

Compound: CC(=O)N[C@@H](CSSC[C@H](NC(C)=O)C(=O)N1CCC[C@H]1C(=O)N1CCC[C@H]1C(=O)N[C@H](C(=O)N1CCC[C@H]1C(=O)N[C@@H](CO)C(=O)N1CCC[C@H]1C(=O)N[C@@H](CO)C(N)=O)[C@@H](C)O)C(=O)N1CCC[C@H]1C(=O)N1CCC[C@H]1C(=O)N[C@H](C(=O)N1CCC[C@H]1C(=O)N[C@@H](CO)C(=O)N1CCC[C@H]1C(=O)N[C@@H](CO)C(N)=O)[C@@H](C)O (I: Ac-CPPTPSPS-NH2 / II: Ac-CPPTPSPS-NH2; disulfide I:1-II:1)
- IC50 [1]: 1810 µM and 3450 µM

Compound: CC(=O)N[C@H](C(=O)N1CCC[C@H]1C(=O)N1CCC[C@H]1C(=O)N[C@H](C(=O)N1CCC[C@H]1C(=O)N[C@@H](CSSC[C@H](NC(=O)[C@@H]1CCCN1C(=O)[C@@H](NC(=O)[C@@H]1CCCN1C(=O)[C@@H]1CCCN1C(=O)[C@@H](NC(C)=O)[C@@H](C)O)[C@@H](C)O)C(=O)N1CCC[C@H]1C(=O)N[C@@H](CO)C(N)=O)C(=O)N1CCC[C@H]1C(=O)N[C@@H](CO)C(N)=O)[C@@H](C)O)[C@@H](C)O
- IC50 [1]: 5150 µM

Compound: H-TPPTPSPSTPPTPSPS-OH
- IC50 [1]: 310 µM

Compound: Ac-TPPTPSPC-NH2
- IC50 [1]: 1030 µM and 490 µM

Compound: C[C@H](O)[C@H](NC(=O)[C@@H]1CCCN1C(=O)[C@@H]1CCCN1C(=O)[C@@H](N)[C@@H](C)O)C(=O)N1CCC[C@H]1C(=O)N[C@@H](CO)C(=O)N1CCC[C@H]1C(=O)N[C@@H](CO)C(=O)N[C@H](C(=O)N1CCC[C@H]1C(=O)N1CCC[C@H]1C(=O)N[C@H](C(=O)N1CCC[C@H]1C(=O)N[C@@H](CO)N1CCC[C@H]1C(=O)N[C@@H](CO)C(=O)O)[C@@H](C)O)[C@H](C)O
- inhibition [2]: 19%

Compound: Ac-CPPTPSPS-NH2
- IC50 [1]: 310 µM and 120 µM

Compound: H-TPPTPSPS-OH
- IC50 [1]: 260 µM and 500 µM

Compound: H-TPPTPSPS-NH2
- IC50 [1]: 400 µM and 180 µM

Compound: CC(=O)N[C@H](C(=O)N1CCC[C@H]1C(=O)N1CCC[C@H]1C(=O)N[C@H](C(=O)N1CCC[C@H]1C(=O)N[C@@H](CSSC[C@H](NC(=O)[C@@H]1CCCN1C(=O)[C@@H](NC(=O)[C@@H]1CCCN1C(=O)[C@@H]1CCCN1C(=O)[C@@H](NC(C)=O)[C@@H](C)O)[C@@H](C)O)C(=O)N1CCC[C@H]1C(=O)N[C@@H](CO)C(N)=O)C(=O)N1CCC[C@H]1C(=O)N[C@@H](CO)C(N)=O)[C@H](C)O)[C@@H](C)O
- inhibition [3]: 0%

Compound: CC(=O)N[C@H](C(=O)N1CCC[C@H]1C(=O)N1CCC[C@H]1C(=O)N[C@H](C(=O)N1CCC[C@H]1C(=O)N[C@@H](CO)C(=O)N1CCC[C@H]1C(=O)N[C@@H](CSSC[C@H](NC(=O)[C@@H]1CCCN1C(=O)[C@H](CO)NC(=O)[C@@H]1CCCN1C(=O)[C@@H](NC(=O)[C@@H]1CCCN1C(=O)[C@@H]1CCCN1C(=O)[C@@H](NC(C)=O)[C@@H](C)O)[C@@H](C)O)C(N)=O)C(N)=O)[C@@H](C)O)[C@@H](C)O
- IC50 [1]: 3300 µM

Compound: Ac-TPPTPSPS-OH
- IC50 [1]: 1570 µM and 510 µM

Compound: CC(=O)N[C@H](C(=O)N1CCC[C@H]1C(=O)N1CCC[C@H]1C(=O)N[C@@H](CSSC[C@H](NC(=O)[C@@H]1CCCN1C(=O)[C@@H]1CCCN1C(=O)[C@@H](NC(C)=O)[C@@H](C)O)C(=O)N1CCC[C@H]1C(=O)N[C@@H](CO)C(=O)N1CCC[C@H]1C(=O)N[C@@H](CO)C(N)=O)C(=O)N1CCC[C@H]1C(=O)N[C@@H](CO)C(=O)N1CCC[C@H]1C(=O)N[C@@H](CO)C(N)=O)[C@@H](C)O (I: Ac-TPPCPSPS-NH2 / II: Ac-TPPCPSPS-NH2; disulfide I:4-II:4)
- IC50 [4]: 170 µM
- IC50 [5]: 200 µM

Compound: Ac-TPPTPSPS-NH2
- IC50 [1]: 9350 µM and 6680 µM

Compound: Ac-TPPTPCPS-NH2
- IC50 [1]: 200 µM and 50 µM
